Experiment: Toxicity liver stage against HepG2, at 10uM
Assay type: cell-based
Design: test concentration 10 uM, cell line HepG2-A16-CD81EGFP
Settings: human, HepG2-A16-CD81EGFP cells; read-out: INHIBITION
Procedure, shortened: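 Uninfected HepG2-A16-CD81EGFP cells, 3 × 10^3 per well, 1536-well, plated on prespotted compound at 10 μM final, parasite-free screening media added to match infected plates; puromycin 10 μM positive, DMSO 0.5% negative; run in parallel with 48 h PbLuc assay at 37 °C, 5% CO2; viability by CellTiter-Glo luminescence, normalized to controls.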

| SMILES | cytotoxicity at 10 µM |
| --- | --- |
| Cc1cccc(S(=O)(=O)N2Cc3c(CN(C)C)nn(C)c3C2)c1 | -0.53% |
| Cc1cc(C(=O)NC2(c3cccc(F)c3)CCOCC2)no1 | 1.42% |
| COCCN1C(=O)CC[C@@H]2[C@@H]1CCN2Cc1c(C)noc1C | 6.57% |
| Cc1nc2c(c(NCC(=O)NC(C)C)n1)Cc1ccccc1OC2 | 4.81% |
| Cc1ccc(C)c(CS(=O)(=O)CC(=O)Nc2ccc(F)cc2F)c1 | 3.28% |
| COCCN1CCC2(CCCN(c3ncccn3)C2)C1 (stereo not given) | 1.36% |
| C1CC(CN2C[C@@H]3CC[C@H]2CN(Cc2noc(C4CCCC4)n2)C3)C1 | -15.6% |
| CNc1ccc(CC2CCCN(C(=O)c3cccc(C)n3)C2)nn1 (stereo not given) | -12.3% |
| COC[C@]1(O)CCN(c2cc(OC)ncn2)CC1(C)C | 5.66% |
| O=C(C1=CCCC1)N1C[C@H](OCc2cccnc2)[C@H]2OCCC[C@H]21 | 7.86% |
| O=C(C1CCOCC1)N1CCc2ncnc(-c3ccccc3)c2CC1 | -6.09% |
| O=C(c1cnccn1)N1CCN(c2ccnc3ccsc23)CC1 | 12.6% |
| Cc1ncncc1C(=O)N1CCCC(c2[nH]ncc2S(C)(=O)=O)C1 (stereo not given) | -4.41% |
| O=C([C@H]1CCCO1)N1CCC2(CC1)C(=O)N(CC1CC1)c1ccccc12 | 8.5% |
| CN(C)CCN1CCN(Cc2ccco2)Cc2cccnc21 | 1.73% |
| CNc1cc2c(nn1)CCN(C(=O)c1cc(C)n(C3CC3)c1C)C2 | -14.4% |
| O=C(NCCCn1cncn1)N1CCCC(N2CCCC2)C1 (stereo not given) | -2.66% |
| O=C(O)c1ccnc(-c2ccnc(N3CCCCCC3)n2)c1 | -10% |
| O=C([C@@H]1CCO[C@@H]2CCN(CCc3ccccc3)C[C@@H]21)N1CCCC1 | -3.06% |
| COc1cccc(-n2cc3[nH]c(=O)n(C(C)C)n3c2=O)c1 | -7.32% |
| OC1(CN2CCCC(Cn3cncn3)C2)CCCCC1 (stereo not given) | 2.96% |
| CNS(=O)(=O)c1cccc(CNc2cc(C(F)(F)F)ccn2)c1 | -6.85% |

| SMILES | cytotoxicity at 10 µM |
| --- | --- |
| Cc1ccc([C@@H]2CN(S(=O)(=O)Cc3ccccc3)C[C@H]2N(C)C)cc1 | -2.85% |
| CC(NC(N)=O)C(=O)N1CCCN(Cc2nccn2C(C)C)CC1 (stereo not given) | 1.95% |
| Cc1nn(CCNS(=O)(=O)c2ccccc2)c(C)c1Cl | -5.26% |
| CC(C)Cn1cc2nc(N)[nH]cc-2c1=O | 5.26% |
| COc1ccc(C(C#N)NC(=O)Cc2ccc(F)c(F)c2)c(OC)c1 (stereo not given) | 21.6% |
| NC(=O)c1ccccc1Oc1cccc(C2CCCNC2)n1 (stereo not given) | 5.19% |
| COc1cccc(CC2(C(=O)O)CCN(c3nccs3)CC2)c1 | -9.59% |
| CN(C)c1nc2c(c(=O)[nH]1)Cc1ccccc1OC2 | -104% |
| Cc1cccc(CN2CCO[C@H]3[C@@H](OCc4ccncc4)CC[C@@H]32)n1 | -85.4% |
| COc1ccc(Cl)c(NCC(=O)NCC(=O)N2CCCC2)c1 | -5.7% |
| CCNc1ncc(C(=O)N2CCC(c3ccccc3C(=O)O)C2)cn1 (stereo not given) | -6.41% |
| CC(=O)N1CC2(CCNCC2)c2cc(Cl)ccc21 | -0.655% |
| Cc1ccccc1[C@@H]1CN(Cc2ccc(C(F)(F)F)nc2)C[C@H]1C(=O)O | 5.33% |
| CCSCCn1c(=O)n(Cc2ccc(F)cc2)c2ncc(C(=O)O)cc21 | -2.54% |
| O=C(Cn1cc(C(=O)O)ccc1=O)NCc1ccc(F)c(Cl)c1 | -5.88% |
| O=C(CN1CCCC1c1noc(C2CC2)n1)N1CCc2ccccc21 (stereo not given) | -5.86% |
| Cc1cc(C(F)(F)F)nc(CNC(=O)CCC2CCCCN2C)n1 (stereo not given) | -59% |
| CCCc1c(C(=O)N2CCN(c3nccc(OC)n3)CC2)cnn1C | 17.2% |
| Cc1cccc(S(=O)(=O)N2CSCC2C(=O)NC(C)(C)C)c1 (stereo not given) | -3.75% |
| CCN(Cc1noc(C2CC2)n1)Cc1ccc(C#N)cc1F | -1.74% |
| O=C(NCc1cccnc1)C1=NOC2(CCN(S(=O)(=O)C3CC3)C2)C1 (stereo not given) | -7.36% |
| CCOc1ccccc1C(C(=O)O)N(C)CC1CCOCC1 (stereo not given) | -4.36% |

| SMILES | cytotoxicity at 10 µM |
| --- | --- |
| Cn1ccc(CN2CCCC23CCN(Cc2cccc(F)c2)CC3)n1 | -103% |
| COCCN(C)C[C@@H]1CN(C(=O)c2c(C)cccc2OC)C[C@@H]1CO | -4.26% |
| Cc1nc[nH]c1-c1c(-c2ccccc2)ncn1C1CCNC1 (stereo not given) | -52.4% |
| OC1CCN(C2CCN(c3ccc(Cn4ccnc4)cn3)CC2)CC1 | -2.05% |
| Cc1cccc2c1NC1(CCCC1)NC2=O | -48.5% |
| CC(=O)NC1CCN(C(=O)Nc2cccc(SC(F)F)c2)CC1 | -0.598% |
| CCOC(=O)C1CC2(CCCCC2)N2CCC(=O)N12 (stereo not given) | 2.63% |
| c1cncc(CN2CCC3(CC2)CC(c2cccnc2)CO3)c1 (stereo not given) | 0.851% |
| Cc1cnn(CCCNC(=O)NC2CCN(CC(F)(F)F)C2=O)c1 (stereo not given) | 5.79% |
| CCOCC(=O)N1CCCn2c(CN3CCOCC3)nnc2C1 | -132% |
| Cc1cc(CN(C)C(=O)c2ccc(F)cc2F)no1 | -6.47% |
| Cc1cccc(CN2CCC(NCC3CNc4cc(C)nn4C3)CC2)c1 (stereo not given) | 7.36% |
| N#Cc1cccc(CS(=O)(=O)NCCC(O)c2ccccc2)c1 (stereo not given) | 0.692% |
| O=C(NCCNC(=O)c1scnc1Cl)c1ccccc1 | 8.45% |
| COCCS(=O)(=O)c1ncc(CN(C)CC(C)C)n1Cc1ccccc1 | -1.27% |
| CCOc1ccccc1OC1CCN(C(=O)c2[nH]nc(C)c2Br)CC1 | -8.75% |
| CC[C@H]1COCCN1C(=O)c1cnc(N2CCN(C)CC2)nc1C | -12.4% |
| O=C(O)CSc1nccc(-c2ccc3c(c2)OCO3)n1 | -3.61% |
| O=C1NCCCCC1NCc1csc(-c2ccc(F)cc2)n1 (stereo not given) | -13.5% |
| Cc1nc2[nH]cnc(NCCN3CCOCC3)c-2n1 | 3.22% |
| CCc1ccc(CN(C)c2cc(COC)nc3ccnn23)cc1 | 3.52% |
| O=C(NCc1nncn1C1CC1)c1cccnc1Oc1ccccc1 | 1.57% |

| SMILES | cytotoxicity at 10 µM |
| --- | --- |
| CC(C)c1nncn1CCNC(=O)c1ccc(Cl)cc1O | -5.01% |
| CC(C)OCCOCc1cccc(NC(=O)NCC(=O)N(C)C)c1 | -5.53% |
| O=c1cc(-c2ccncc2)nc(-c2ccc(CN3CC[C@@H](O)C3)cc2)[nH]1 | 3.03% |
| Cc1ccccc1CNC(=O)N1CC[C@@H]2CN(C)S(=O)(=O)[C@@H]2CC1 | -0.39% |
| Cn1cnc(S(=O)(=O)N2CCO[C@H]3[C@H](OCC4CC4)CC[C@@H]32)c1 | 8.31% |
| CCOC1COC2(CCN(Cc3ccc4c(c3)OCO4)CC2)C1 (stereo not given) | 6.94% |
| Cn1ccnc1CCNS(=O)(=O)c1ccc(Br)cc1 | 3.32% |
| C=Cn1ncc(CN2C[C@@H]3C[C@@H](O)CN3C[C@H]2Cc2ccccc2)c1C | 4.08% |
| O=C(CCN1CCCC1=O)NCc1cccnc1Oc1ccccc1 | -7.47% |
| CN1CCCN(C(=O)c2cnsn2)c2cc(F)ccc21 | -4.03% |
| CN1CCN(CC2CC2)C(=O)c2cnc(N3CC[C@@H](O)C3)nc21 | 2.19% |
| Cc1cc(C)n(C2CCCN(C(=O)c3ccc(F)c(F)c3)C2)n1 (stereo not given) | -4.91% |
| NC(=O)CN1CCCCC1c1ccc(-n2ccnc2)nc1 (stereo not given) | 1.6% |
| O=C1CCCN1CCN1CCC(c2ccn[nH]2)CC1 | 11.3% |
| CCOCC(=O)N1C[C@@H](O)[C@H](N(C)Cc2ccc(OC)cc2)C1 | 0.307% |
| O=C(Cc1cccc(F)c1)NCCCNC(=O)c1cccc(O)c1 | 1.06% |
| CCN1CCO[C@]2(CCC[C@H]2COCc2csc(C)n2)C1 | 0.153% |
| O=C(O)c1nnn(-c2ccc(Cl)c(C(F)(F)F)c2)c1-c1ccncc1 | 8.63% |
| Cc1nc(CN2C(=O)COC3(CCN(C(N)=O)CC3)C2C)cs1 (stereo not given) | -130% |
| COc1ccccc1S(=O)(=O)NCC(c1cccn1C)N(C)C (stereo not given) | 1.51% |
| CCn1cnnc1CNC(=O)N1CCN(Cc2ccsc2)CC1 | -15.4% |
| CS(=O)(=O)NCCCNC(=O)c1cccc(-n2cccc2)c1 | -9.86% |

| SMILES | cytotoxicity at 10 µM |
| --- | --- |
| O=C(CCc1nccs1)N1CCCC(n2ccnc2)C1 (stereo not given) | -16% |
| Cc1cc(C)n(C2CN(c3ncnc4c3CCNCC4)C2)n1 | 7.99% |
| CC(C)CC(=O)N1CCCn2cnc(CN3CCCC3=O)c2C1 | -6.42% |
| Cc1cc(NC(=O)Cc2ccccc2O)c[nH]c1=O | -2.38% |
| CN(C)C(=O)N1CCN(C(=O)c2ccc(Cl)c(Cl)c2)C(C)(C)C1 | -4.71% |
| CC(C)N1CCN(C(=O)c2ccccc2NCc2cccnc2)CC1 | -19.4% |
| CCOc1cccc(NCc2cnc(N3CCN(C)CC3)nc2)n1 | 1.75% |
| CC(C)COCCNC(=O)NC1CCCN(c2cnn(C)c2)C1 (stereo not given) | 9.39% |
| Cc1nnc(CSc2n[nH]c(-c3ccccn3)n2)o1 | 5.81% |
| CCOCC1COCCC12CCN(C(=O)C1=CCCCC1)CC2 (stereo not given) | -3.09% |
| Cc1cnn(CC2CCCCN2C(=O)c2n[nH]c3ccccc23)c1 (stereo not given) | -8.25% |
| O=C(Nc1cn[nH]c1)N1CCCCCC1c1ccncc1 (stereo not given) | -3.4% |
| Clc1cccc(-c2noc(CCN3CCN(c4ccncc4)CC3)n2)c1 | 24% |
| Cc1cc(C)nc(N2CCN(C(=O)c3cc(Cl)c[nH]3)CC2)n1 | -4% |
| COCCCn1ccc(NC(=O)NCCCn2ccnc2)n1 | -3.04% |
| CS(=O)(=O)CCOCCNc1ccc(C#N)cc1F | -3.34% |
| CC(C(=O)NCCCN1CCOCC1)n1cncn1 (stereo not given) | 1.4% |
| Cc1c(C(=O)O)cnn1-c1ccc(-c2nc(C(C)C)no2)cn1 | -3.42% |
| CCc1nc(-c2cccc(C(=O)O)c2)no1 | -10% |
| CC(C)(O)CNC(=O)c1sccc1Br | -5.58% |
| CC(Oc1ccccc1)C(=O)N1CCCN(Cc2nccn2C)CC1 (stereo not given) | 0.471% |
| Cc1nc(CO[C@@H]2CN(Cc3cccs3)[C@@H]3COC[C@@H]32)cs1 | -0.646% |

— ChEMBL document CHEMBL4513216, “Probing the Open Global Health Chemical Diversity Library for Multistage-Active Starting Points for Next-Generation Antimalarials” (ACS Infect Dis, 2020)
